One data set concerns cultured cells. As to conditions: preliminary screening of QD cellular delivery; cited from earlier work.
Another data set deals with A549 cells. Kind of data set: Cellular viability after exposure to QD-peptide conjugates. To be noted: exposure to 100 nM of 75 peptide/QD. It counts as cell-based, human.
The subject of data set [1] is Primary human dermal fibroblasts. Kind of data set: Semi-quantitative imaging assay of QD uptake and endosomal escape. It counts as cell-based. The procedure, abridged: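 Peptides were self-assembled onto 550 nm CdSe/ZnS QDs in DMEM with 25 mM HEPES at 25°C for 20–30 min (QDs typically 80–150 nM final). Cells on fibronectin-coated coverglass were exposed for 2 h at 37°C with Tf-Cy5 (50 µg/mL) to mark endosomes, then washed, cultured 48 h, fixed in 3.7% paraformaldehyde and DAPI-stained. Individual cells were imaged and classed for QD uptake (none/low/moderate/high) and endosomal escape.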

A further data set concerns PC12 cells. Kind of data set: Cellular viability after exposure to QD-peptide conjugates. In kind it is cell-based, rat. As to conditions: exposure to 100 nM of 75 peptide/QD.
Data set [2] has as its system COS-1 cells. As to the kind of experiment: Semi-quantitative imaging assay of QD uptake and endosomal escape. It counts as cell-based, African Green Monkey.
Data set [3] relates to COS-1 cells. Kind of data set: Cellular viability after exposure to QD-peptide conjugates. In kind it is cell-based, African Green Monkey.
Another data set relates to HEK 293 cells. Described as above. It counts as cell-based, human. To be noted: exposure to 100 nM of 75 peptide/QD.
A further data set has as its system Hela cells. Described as above. It counts as cell-based, human. To be noted: exposure to 100 nM of 75 peptide/QD.
The test system of data set [4] is Primary human dermal fibroblasts. Described as above. In kind it is cell-based. As to conditions: exposure to 100 nM of 75 peptide/QD.

WG•(Dap^Pal)•VKIKK•P9•GG•H6 [JB577]: the “Time after delivery at which cytosolic release peaked” value with cultured cells is reported as ~ 48 h. Also, the “Time of endocytic uptake of QDs” value with cultured cells is 1 to 2 h. Also, the “Cellular viability (%)” value with A549 cells stood at 96 ±3%; in the data set with PC12 cells, 97 ±10%; in the data set with COS-1 cells [3] (exposure to 100 nM of 75 peptide/QD), 98 ±4%; with HEK 293 cells it was 87 ±5%; in the data set on Hela cells it was 98 ±1%; in data set [4], 92 ±6%. For the same substance, the “Overall uptake/escape: QD uptake class” value in [1] (first word of the cell) is reported as “high (high (>60% uptake))”; with COS-1 cells [2] (first word of the cell, 100 nM QDs, 75 peptides/QD, 48 h culture) it was “high/high (high (>60% uptake))”. Further, the “Overall uptake/escape: endosomal escape class” value in [1] (second word of the cell) is “moderate (moderate (30–70%))”. In the data set with COS-1 cells [2] (100 nM 550 nm QDs, 75 peptides/QD, 2 h incubation, 48 h culture), the “% Escape in cells with uptake” value is given as ~ 77%. For the same substance, in the data set with COS-1 cells [2] (QD-peptide conjugates, SAR comparison with JB577), the “Endosomal escape / intracellular localization of QDs, result in words” value was “well-dispersed throughout the cytosol”. In addition, in the data set on COS-1 cells [3] (continuous 48 h exposure to peptide alone), the “Cellular viability, continuous 48 h exposure, peptide alone” value was found to be 87±7%. Besides, the “Cellular viability, continuous 48 h exposure, QD conjugates” value in the data set with COS-1 cells [3] (continuous 48 h exposure to peptide-QD conjugates) stood at 97±6%.

The values are drawn from PMC3880025 (ACS nano, 2013).
